Experimental data taken from the RNAGym collection of RNA variant scans (doi:10.1126/science.aae0568).
This sample holds only a part of the variants without activity.

B1: tRNA (parent)
chain: GUUCCGUUGGCGUAAUGGUAACGCGUCUCCCUCCUAAGGAGAAGACUGCGGGUUCGAGUCCCGUACGGAACG

Variants of: B1
Test: yeast fitness relative to wild type (ratio to wild type); higher = fitter; tRNA-Arg(CCU), competitive growth, 37 C, YPD
Procedure, shortened: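 Variants of the tRNA-Arg(CCU) gene, chemically synthesised with a 3% per-site mutation rate at 69 sites, were placed at the native genomic locus in Saccharomyces cerevisiae. The pooled strains were competed in YPD at 37°C for 24 hours in six parallel replicates. Gene amplicons from the start population and from each end population were read by 100-nucleotide paired-end sequencing. Darwinian fitness relative to wild type came from changes in genotype frequencies; genotypes needed ≥ 100 starting reads, and estimates < 0.5 were set to 0.5.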

| Variant | yeast fitness |
| --- | --- |
| GUUCCGUUGGCGUAAUGGUAACGCGGCUCCCUCCUUAGGAGAAGACUGCGGGUUCGAGUCCCGUACGGAACG [U26G A36U] | 0.714 |
| GUUCCGUUGGCGUAAUGGUAACGCGGCUCCCUCCUAAGGAGAAGCCUGCGGGUUCGAGUCCCGUACGGAACG [U26G A45C] | 0.795 |
| GUUCCGUUGGCGUAAUGGUAACGCGCCUCCCUCCUAAGGAGAAGACUGCGGGUCCGAGUCCCGUACGGAACG [U26C U54C] | 0.887 |
| GUUCCGUUGGCGUAAUGGUAACGCGGGUCCCUCCUAAGGAGAAGACAGCGGGUCCGAGUCCUGUACGGAACG [U26G C27G U47A U54C C62U] | ≤ 0.5 |
| GUUCCGUUGGCGUAAUGGUAACGCGGCUCCCUCCUAAGGAGAAGGUUGCGGGGUCGAGUCCCAUAUGGUACG [U26G A45G C46U U53G G63A C66U A69U] | ≤ 0.5 |
| GUUCCGUUGGCGUAAUGGUAACGCGGCUCCUUCCUAAGGAGAAGACUGCGGGUUUGAGUCCCGUACGGAACG [U26G C31U C55U] | 0.564 |
| GUUCCGUUGGCGUAAUGGUAACGCGCCUCCCUCCUAAGGAGAAGAAGGCAGGUUCGAGUCACGUACAGAACG [U26C C46A U47G G50A C61A G67A] | ≤ 0.5 |
| GUUCCGUUGGCGUAAUGGUAACGCGGGUCCCUCCUAAGGAGAAGACUGCGGGUUCGCGUCCCGUACGGAACG [U26G C27G A57C] | 0.558 |
| GUUCCGUUGGCGUAAUGGUAACGCGCCUCCCUCCUAAGGAGAAGACUGCGGGUUUGAGUCCCGUACGGAACG [U26C C55U] | 0.617 |
| GUUCCGUUGGCGUAAUGGUAACGCGCCUCCCUCCUAAGGAGAAGACUCCGGGUUCGAGUCCCGUACGGAACG [U26C G48C] | 0.86 |
| GUUCCGUUGGCGUAAUGGUAACGCGGCUCCCUCCUAAGGAGAAGACUGCGGGUUCGAGUCCCGUACGGCACG [U26G A69C] | 0.948 |
| GUUCCGUUGGCGUAAUGGUAACGCGCCUCCCCCCUAAGGAGAAGACUGCGGGUUCGAGUCCCGUACGGAACG [U26C U32C] | 0.874 |
| GUUCCGUUGGCGUAAUGGUAACGCGCCUCCCCCCUAGGGAGAAGACUGCGGGUUCGAGUCCCGUAUGGCACG [U26C U32C A37G C66U A69C] | ≤ 0.5 |
| GUUCCGUUGGCGUAAUGGUAACGCGGCUCCCUCCUAAGGAGGCGAGUGCGGGUUCGAGUCCCGUACGGAACG [U26G A42G A43C C46G] | 0.677 |
| GUUCCGUUGGCGUAAUGGUAACGCGGUUCCCUCCUAAGGAGAAGACUGCGGGUUCGAGUCCCGUACGGAACG [U26G C27U] | 0.801 |
| GUUCCGUUGGCGUAAUGGUAACGCGGCUACCUCCUAAGGAGCAGACUGCGGGUUCGAGUCCCGUACGGAACG [U26G C29A A42C] | 0.586 |
| GUUCCGUUGGCGUAAUGGUAACGCGGCUCCCUCCUAAGGAGAAGUCUGCAGGUUCGAGUCCCGUACGGAACG [U26G A45U G50A] | 0.535 |
| GUUCCGUUGGCGUAAUGGUAACGCGCCUCCCUCCUAAGGAGAAGACUGCGGGUUCGAAUCCCGUACGGAACG [U26C G58A] | 1 |
| GUUCCGUUGGCGUAAUGGUAACGCGGCUCUCGCCUAAGGAGAAGACUGCGGCUUCGAGUCCCGUACGGAACG [U26G C30U U32G G52C] | ≤ 0.5 |

| Variant | yeast fitness |
| --- | --- |
| GUUCCGUUGGCGUAAUGGUAACGCGGCUGCCUCCUAAGGAGAAGCCUGCGGGUUCGAGUCCCGUACGGAACG [U26G C29G A45C] | ≤ 0.5 |
| GUUCCGUUGGCGUAAUGGUAACGCGCCUCCCCGCUAAGGAGCAGACUGGGGGUUCGACUCCGGUACGGAACG [U26C U32C C33G A42C C49G G58C C62G] | ≤ 0.5 |
| GUUCCGUUGGCGUAAUGGUAACGCGCCUCCCUCCUAAGGAGAAGACUGAGGGUUCGAGUCCCGUACAGAACG [U26C C49A G67A] | ≤ 0.5 |
| GUUCCGUUGGCGUAAUGGUAACGCGGCUCCGUCCUAAGGCGAAGACUGUGGGUUCGAGUCCCGUAAGGAACG [U26G C31G A40C C49U C66A] | 0.587 |
| GUUCCGUUGGCGUAAUGGUAACGCGGGUCCCUCCUAAGGAGAAGACUGCGGGUUCGCGUCCCGUAUGGUACG [U26G C27G A57C C66U A69U] | ≤ 0.5 |
| GUUCCGUUGGCGUAAUGGUAACGCGGCUCCUUCCUAAGGAGAAGACUGCGGGUUCGAGUCCCGUACGCAACG [U26G C31U G68C] | 0.636 |
| GUUCCGUUGGCGUAAUGGUAACGCGGCUCCCUCCUAAGGAGAAGGUUGCGGGGUCGAGUCCCGUACGGAACG [U26G A45G C46U U53G] | 0.599 |
| GUUCCGUUGGCGUAAUGGUAACGCGGCUCCCUCCUAGGGAGAAGACUGCGCGUUCGAGUCCCGUACGGAACG [U26G A37G G51C] | 0.801 |
| GUUCCGUUGGCGUAAUGGUAACGCGGGUCCCUUCUAAGCAGAAGACCGUGGGUUCGAGUCCCGUACGGAACG [U26G C27G C33U G39C U47C C49U] | ≤ 0.5 |
| GUUCCGUUGGCGUAAUGGUAACGCGCCUCCCUCCUAAGAAGAAGACUGCGGGUUCGAGAGCUGUACGGAACG [U26C G39A U59A C60G C62U] | ≤ 0.5 |
| GUUCCGUUGGCGUAAUGGUAACGCGGCUCCCUCCUAAGGAGAAGACUGCGGGUUCGAGUCCCGUACGGAUCG [U26G A70U] | 0.896 |
| GUUCCGUUGGCGUAAUGGUAACGCGGCUUCCUCCUAAGGAGAAGACUGCGGGUUCGAGUCCCGUUCGGAACG [U26G C29U A65U] | ≤ 0.5 |
| GUUCCGUUGGCGUAAUGGUAACGCGCCCCCCUCCUAAGGAGAAGAGUGCGGGUUCGAGUCCGGUACUGAACG [U26C U28C C46G C62G G67U] | ≤ 0.5 |
| GUUCCGUUGGCGUAAUGGUAACGCGCCUCCCUCCUAAGGAGAAGACUGCGGGUUCCCGUCCCGUACGGAUCG [U26C G56C A57C A70U] | ≤ 0.5 |
| GUUCCGUUGGCGUAAUGGUAACGCGCCUCCCUCCGAAGGAGAAGACUGCAGGUUCGAGUCCUGUACGGAACG [U26C U35G G50A C62U] | ≤ 0.5 |
| GUUCCGUUGGCGUAAUGGUAACGCGCCUCCCUCCUAAGGAGAAGACUGCGGGUUCGAGUCCCGUACUGAACG [U26C G67U] | 0.696 |
| GUUCCGUUGGCGUAAUGGUAACGCGCCACCCUCCUAAGGAGAAGACUGCGGGUUCGAGUCCCGUUCGGAACG [U26C U28A A65U] | 0.524 |
| GUUCCGUUGGCGUAAUGGUAACGCGCCUCCCUCCGAAGGAGAAGACUGCGGGUUCGAGUCCCGUACGGAACG [U26C U35G] | 0.615 |
